From ChEMBL document CHEMBL3994646, “Structure-based design and SAR development of 5,6-dihydroimidazolo[1,5-f]pteridine derivatives as novel Polo-like kinase-1 inhibitors” (Bioorg Med Chem Lett, 2017)
Values belong to the molecule of their own block, whether it stands above or below them.

What was measured:
[1] = system: HT-29; experiment: Antiproliferative activity against human HT-29 cells after 72 hrs by CellTiter-Glo assay; conditions: HT-29, 72 h
[2] = Oral bioavailability in rat; format: ADME, organism-based; conditions: in vivo
Method in brief: (§1)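 Rats dosed at about 1.0 mg/kg IV in 30% β-cyclodextrin in 0.05 M MSA, pH 3, and about 5.0 mg/kg orally in 0.5% methylcellulose. Clearance from the IV arm; oral bioavailability from comparison of the two routes.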

[3] = Clearance in rat; format: ADME; conditions: in vivo; method in brief: as §1
[4] = target: Cytochrome P450 3A4 (Homo sapiens, UniProt P08684); experiment: Inhibition of CYP3A4 (unknown origin); format: ADME
Cytochrome P450 3A4, sequence (P08684 whole entry): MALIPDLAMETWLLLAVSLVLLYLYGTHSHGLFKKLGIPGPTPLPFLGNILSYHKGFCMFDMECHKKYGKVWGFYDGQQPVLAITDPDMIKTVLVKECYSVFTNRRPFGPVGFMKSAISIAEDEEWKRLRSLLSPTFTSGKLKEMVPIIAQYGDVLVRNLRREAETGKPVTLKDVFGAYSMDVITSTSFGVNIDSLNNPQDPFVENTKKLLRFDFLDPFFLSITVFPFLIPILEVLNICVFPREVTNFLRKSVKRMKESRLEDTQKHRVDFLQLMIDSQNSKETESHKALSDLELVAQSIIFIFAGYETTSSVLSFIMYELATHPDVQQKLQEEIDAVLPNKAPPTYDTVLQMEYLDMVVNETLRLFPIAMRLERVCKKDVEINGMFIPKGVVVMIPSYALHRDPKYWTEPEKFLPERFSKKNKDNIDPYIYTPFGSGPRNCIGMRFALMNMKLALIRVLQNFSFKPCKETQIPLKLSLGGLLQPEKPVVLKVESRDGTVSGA

[5] = target: T1, Cytochrome P450 2C8 (Homo sapiens, UniProt P10632); experiment: Inhibition of CYP2C8 (unknown origin); format: ADME
T1 sequence (P10632 whole entry): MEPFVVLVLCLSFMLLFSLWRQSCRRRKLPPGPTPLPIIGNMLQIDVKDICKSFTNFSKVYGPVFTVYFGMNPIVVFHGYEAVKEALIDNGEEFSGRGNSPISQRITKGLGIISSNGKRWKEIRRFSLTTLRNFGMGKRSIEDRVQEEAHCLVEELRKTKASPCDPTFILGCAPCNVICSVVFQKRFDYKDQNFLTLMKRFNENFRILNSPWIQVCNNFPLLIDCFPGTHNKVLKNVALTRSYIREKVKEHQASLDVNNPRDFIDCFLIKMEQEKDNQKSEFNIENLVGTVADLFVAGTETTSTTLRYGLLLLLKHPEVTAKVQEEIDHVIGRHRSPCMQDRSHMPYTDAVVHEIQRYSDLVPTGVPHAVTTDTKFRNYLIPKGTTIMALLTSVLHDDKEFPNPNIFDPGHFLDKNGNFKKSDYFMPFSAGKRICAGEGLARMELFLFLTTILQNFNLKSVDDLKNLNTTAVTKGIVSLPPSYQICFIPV

[6] = target: hERG (KCNH2) (Homo sapiens, UniProt Q12809); experiment: Inhibition of human ERG at 10 uM relative to control
hERG (KCNH2), sequence (Q12809 whole entry): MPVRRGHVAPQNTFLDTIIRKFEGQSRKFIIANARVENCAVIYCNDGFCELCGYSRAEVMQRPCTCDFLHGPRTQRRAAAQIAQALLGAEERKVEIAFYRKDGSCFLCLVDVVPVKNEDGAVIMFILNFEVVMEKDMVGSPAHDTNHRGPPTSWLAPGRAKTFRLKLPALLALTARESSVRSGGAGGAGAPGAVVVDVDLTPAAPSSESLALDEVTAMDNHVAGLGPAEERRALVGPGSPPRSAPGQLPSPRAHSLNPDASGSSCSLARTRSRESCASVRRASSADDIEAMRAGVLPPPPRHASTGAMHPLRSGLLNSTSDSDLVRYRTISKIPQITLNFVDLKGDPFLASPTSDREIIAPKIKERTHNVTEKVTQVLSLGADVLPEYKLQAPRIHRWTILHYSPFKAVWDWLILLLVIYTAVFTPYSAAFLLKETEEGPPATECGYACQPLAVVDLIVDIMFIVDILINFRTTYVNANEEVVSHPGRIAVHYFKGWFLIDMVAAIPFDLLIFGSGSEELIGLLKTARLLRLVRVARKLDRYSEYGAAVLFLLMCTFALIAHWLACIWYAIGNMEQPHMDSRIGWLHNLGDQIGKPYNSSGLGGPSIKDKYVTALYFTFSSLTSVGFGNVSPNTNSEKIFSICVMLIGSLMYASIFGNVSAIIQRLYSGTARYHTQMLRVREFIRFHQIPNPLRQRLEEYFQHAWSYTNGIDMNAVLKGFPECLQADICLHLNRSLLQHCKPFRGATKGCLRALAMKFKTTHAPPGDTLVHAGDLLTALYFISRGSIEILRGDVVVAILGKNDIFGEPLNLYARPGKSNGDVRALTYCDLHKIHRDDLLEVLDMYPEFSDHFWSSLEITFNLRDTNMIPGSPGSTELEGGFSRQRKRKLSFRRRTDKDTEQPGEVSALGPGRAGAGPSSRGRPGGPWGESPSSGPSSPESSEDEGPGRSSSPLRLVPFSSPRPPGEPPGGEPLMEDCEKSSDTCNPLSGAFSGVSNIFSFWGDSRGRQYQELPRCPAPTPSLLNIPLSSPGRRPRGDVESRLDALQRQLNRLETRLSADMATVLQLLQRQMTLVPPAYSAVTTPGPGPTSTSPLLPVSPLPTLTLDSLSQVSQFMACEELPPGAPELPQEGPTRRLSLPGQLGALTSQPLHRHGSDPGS

[7] = Inhibition of CYP450 (unknown origin); format: ADME; conditions: human
[8] = Half life in mouse at 1 mg/kg, iv; format: ADME, organism-based; conditions: in vivo
Method in brief: (§2)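 Female mice dosed intravenously at 1 mg/kg. Plasma concentration–time data used to derive Cmax, T1/2, MRT, AUC0-t, extrapolated AUC, clearance and steady-state volume of distribution.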

[9] = Mean residence time in mouse at 5 mg/kg, po; format: ADME, organism-based; conditions: in vivo
Method in brief: (§3)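 Female mice given 5 mg/kg orally. Oral exposure (Cmax, Tmax, T1/2, MRT, AUC0-t, extrapolated AUC) measured, and bioavailability taken relative to the 1 mg/kg IV arm.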

[10] = AUC (0 to t) in mouse at 5 mg/kg, po; format: ADME, organism-based; conditions: in vivo; method in brief: as §3
[11] = system: HT-29; experiment: Antitumor activity against human HT-29 cells xenografted in mouse assessed as tumor growth inhibition at 45 mg/kg, iv 1/time/week x 1 cycle relative to control; format: functional
Method in brief: (§4)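 Mice bearing HT-29 xenografts given 45 mg/kg IV once weekly for one cycle. Efficacy expressed as tumour T/C (%) versus control; tolerability as percent body weight loss.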

[12] = AUCextrapolated in mouse at 5 mg/kg, po; format: ADME, organism-based; conditions: in vivo; method in brief: as §3
[13] = Cmax in mouse at 1 mg/kg, iv; format: ADME, organism-based; parameters: dose 1 mg/kg, route intravenous; conditions: in vivo; method in brief: as §2
[14] = Tmax in mouse at 5 mg/kg, po; format: ADME, organism-based; conditions: in vivo; method in brief: as §3
[15] = AUCextrapolated in mouse at 1 mg/kg, iv; format: ADME, organism-based; conditions: in vivo; method in brief: as §2
[16] = AUC (0 to t) in mouse at 1 mg/kg, iv; format: ADME, organism-based; conditions: in vivo; method in brief: as §2
[17] = Cmax in mouse at 5 mg/kg, po; format: ADME, organism-based; parameters: dose 5 mg/kg, route oral; conditions: in vivo; method in brief: as §3
[18] = Oral bioavailability in mouse at 5 mg/kg; format: ADME, organism-based; conditions: in vivo; method in brief: as §3
[19] = Half life in mouse at 5 mg/kg, po; format: ADME, organism-based; conditions: in vivo; method in brief: as §3
[20] = Mean residence time in mouse at 1 mg/kg, iv; format: ADME, organism-based; conditions: in vivo; method in brief: as §2
[21] = system: Mus musculus; experiment: Toxicity in mouse xenografted with human HT-29 cells assessed as body weight loss at 45 mg/kg, iv 1/time/week x 1 cycle relative to control; format: organism-based; conditions: in vivo; method in brief: as §4
[22] = Clearance in mouse at 1 mg/kg, iv; format: ADME, organism-based; conditions: in vivo; method in brief: as §2
[23] = system: Mus musculus; experiment: Bioavailability in mouse at 5 mg/kg, po; conditions: in vivo
[24] = Volume of distribution at steady state in mouse at 1 mg/kg, iv; format: ADME, organism-based; conditions: in vivo, read-out: Vdss; method in brief: as §2

EC50 [1]: 0.02 µM
SMILES: CC[C@@H]1c2c(C(N)=O)ncn2-c2cnc(Nc3ccc(C(=O)NC4CCN(C)CC4)cc3OC)nc2N1C1CCCC1

bioavailability [2]: 49%
clearance [3]: 28 mL/min/kg
EC50 [1]: 0.001 µM
IC50 [4]: < 10 µM
IC50 [5]: < 10 µM
SMILES: CC[C@@H]1c2c(C#N)ncn2-c2cnc(Nc3cc(F)c(C(=O)NC4CCN(C)CC4)cc3OC)nc2N1C1CCCC1

EC50 [1]: 0.003 µM
inhibition (INH) [7]: Not Active
SMILES: CC[C@@H]1c2c(C#N)ncn2-c2cnc(Nc3cc(F)c(C(=O)NC4CCN(CC)CC4)cc3OC)nc2N1C(C)C
inhibition at 10 µM [6]: 37%

EC50 [1]: 0.009 µM
SMILES: CCOC(=O)c1ncn2c1[C@@H](CC)N(C1CCCC1)c1nc(Nc3ccc(C(=O)NC4CCN(C)CC4)cc3OC)ncc1-2

bioavailability [2]: 0%
clearance [3]: 76 mL/min/kg
EC50 [1]: 0.0027 to 0.003 µM
IC50 [4]: < 10 µM
SMILES: CC[C@@H]1c2c(C#N)ncn2-c2cnc(Nc3ccc(C(=O)NC4CCN(C)CC4)cc3OC)nc2N1C1CCCC1

EC50 [1]: 0.002 µM
IC50 [4]: < 10 µM
IC50 [5]: < 10 µM
SMILES: CC[C@@H]1c2c(C#N)ncn2-c2cnc(Nc3cc(F)c(C(=O)NC4CCN(C)CC4)cc3OC)nc2N1C1CCCCC1

EC50 [1]: 0.1 µM
SMILES: CCNC(=O)c1ncn2c1[C@@H](CC)N(C1CCCC1)c1nc(Nc3ccc(C(=O)NC4CCN(C)CC4)cc3OC)ncc1-2

bioavailability [2]: 0.5%
EC50 [1]: 0.006 µM
inhibition (INH) [7]: Not Active
SMILES: CC[C@@H]1c2c(C#N)ncn2-c2cnc(Nc3ccc(C(=O)NC4CCN(C)CC4)cc3OC)nc2N1C(C)C

EC50 [1]: 0.003 µM
inhibition (INH) [7]: Not Active
SMILES: CC[C@@H]1c2c(C#N)ncn2-c2cnc(Nc3cc(F)c(C(=O)NC4CN(C)C4)cc3OC)nc2N1C(C)C

EC50 [1]: 0.06 µM
SMILES: CC[C@@H]1c2c(C(=O)N(C)O)ncn2-c2cnc(Nc3ccc(C(=O)NC4CCN(C)CC4)cc3OC)nc2N1C1CCCC1

EC50 [1]: 0.4 µM
SMILES: CC[C@@H]1c2c(C(=O)O)ncn2-c2cnc(Nc3ccc(C(=O)NC4CCN(C)CC4)cc3OC)nc2N1C1CCCC1

half-life [8]: 4.7 h
bioavailability [2]: 100%
MRT [9]: 13 h
AUC(0-t) [10]: 3900 ng·h/mL
EC50 [1]: 0.022 µM
AUC [12]: 4590 ng·h/mL
Cmax [13]: 258 ng/mL
Tmax [14]: 4 h
AUC [15]: 1010 ng·h/mL
AUC(0-t) [16]: 713 ng·h/mL
inhibition (INH) [7]: Not Active
Cmax [17]: 354 ng/mL
bioavailability [18]: 101%
half-life [19]: 8.5 h
MRT [20]: 6.5 h
clearance [22]: 22.7 mL/min/kg
F [23]: 100%
Vd [24]: 8.9 L/kg
SMILES: CC[C@@H]1c2c(C#N)ncn2-c2cnc(Nc3cc(F)c(C(=O)N[C@H]4CC[C@H](N5CCN(CC6CC6)CC5)CC4)cc3OC)nc2N1C(C)C
T/C [11]: 54.6%
Activity [21]: 5.5%

EC50 [1]: 0.03 µM
SMILES: CC[C@@H]1c2c(CO)ncn2-c2cnc(Nc3ccc(C(=O)NC4CCN(C)CC4)cc3OC)nc2N1C1CCCC1

bioavailability [2]: 47%
EC50 [1]: 0.004 µM
inhibition (INH) [7]: Not Active
SMILES: CC[C@@H]1c2c(C#N)ncn2-c2cnc(Nc3cc(F)c(C(=O)NC4CCN(C)CC4)cc3OC)nc2N1C(C)C
